From ChEMBL document CHEMBL4513216, “Probing the Open Global Health Chemical Diversity Library for Multistage-Active Starting Points for Next-Generation Antimalarials” (ACS Infect Dis, 2020)

Assay: Toxicity liver stage against HepG2, at 10uM
Format: cell-based
Design: test concentration 10 uM, cell line HepG2-A16-CD81EGFP
Conditions: human, HepG2-A16-CD81EGFP cells; read-out: INHIBITION
Procedure, shortened: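 Uninfected HepG2-A16-CD81EGFP cells, 3 × 10^3 per well, 1536-well, plated on prespotted compound at 10 μM final, parasite-free screening media added to match infected plates; puromycin 10 μM positive, DMSO 0.5% negative; run in parallel with 48 h PbLuc assay at 37 °C, 5% CO2; viability by CellTiter-Glo luminescence, normalized to controls.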

| Compound | cytotoxicity at 10 µM [%] |
| --- | --- |
| CN(C)C(=O)c1cccnc1SCc1ccccc1C#N | 2.02 |
| CC[C@H]1N(Cc2ccco2)CCC[C@]12CCC(=O)N2C | 4.23 |
| CO[C@H]1CN(C(=O)c2ccc3c(c2)OCO3)[C@@H]2COC[C@H]12 | -142 |
| Cc1oncc1C(=O)N1CCC2(CCN(Cc3cccc(F)c3)C2=O)C1 (configuration not stated) | -142 |
| CCOC(=O)CSc1ccc(-c2nc(CC)no2)cn1 | -17.1 |
| COc1ccc(-c2cc(=O)n3c(n2)CCCCC3)cc1 | -14.1 |
| CC(=O)N1CCC2(CC1)C(=O)N(CC1CC1)c1ccccc12 | 11.2 |
| CCn1nc(C)c2nc(C(C)C)nc(N3CCC(O)CC3)c21 | 1.3 |
| Nc1no[n+]([O-])c1C(=O)NCc1ccccn1 | -2.02 |
| CN(C(=O)c1ccncc1)c1nnc(C2CCOC2)s1 (configuration not stated) | 3.57 |
| CCCC(=O)NCCc1nc(N(C)C)ncc1-c1ccncc1 | 2.92 |
| COCCNCc1cc2ccc(C)c(C)c2[nH]c1=O | 5.13 |
| CN(C)CC(=O)N1CCCC1c1ccccn1 (configuration not stated) | 4.38 |
| CNc1cc(C2CN(Cc3cccnc3NC)CCO2)nc(C)n1 (configuration not stated) | 2.93 |
| CCCn1nc(C)c(C(=O)N[C@@H]2CC[C@@H](N3CCCC3)[C@@H]2O)c1C | -4.79 |
| Cc1cc(C)n(CC(=O)N2CCC(c3cc4cccnc4[nH]3)CC2)n1 | 16.8 |
| FC(F)(F)c1cc(C2CCNCC2)nc(-c2ccsc2)n1 | 8.6 |
| CCCC(=O)N1CCC(c2cc3cccnc3c(O)n2)CC1 | -3.63 |
| CC1(C2CCN(CC(N)=O)CC2)CN(Cc2ccccc2)C(=O)O1 (configuration not stated) | -23.4 |
| NC(=O)C1CCN(C(=O)CCn2c(C(F)(F)F)cc3cccnc32)CC1 | -23.7 |
| CN(C)CCN(C)C(=O)c1ccccc1-n1cc(CN(C)C)cn1 | -13.7 |
| O=C(c1cccnc1)N1CCC(c2nc(O)cc(-c3ccncc3)n2)C1 (configuration not stated) | -20.8 |
| O=C(Cn1ccnc1)N1C[C@@H]2CC[C@H](Oc3cccc(F)c3)[C@@H]2C1 | -18 |

| Compound | cytotoxicity at 10 µM [%] |
| --- | --- |
| CCn1cc(CN2CCc3nc(-c4ccccn4)nc(O)c3C2)cn1 | -2.25 |
| CNc1ccc(CC2CCCN(C(=O)c3cnco3)C2)nn1 (configuration not stated) | -8.55 |
| Cc1nc(C)n(CC2CCCN2c2ccnc(-c3ccccc3)n2)n1 (configuration not stated) | 9.69 |
| Cc1occc1C(=O)NCC(=O)N1CCC(COc2ccccc2)CC1 | 12.2 |
| CC(C(=O)N(C)Cc1ccc(Br)o1)n1cccn1 (configuration not stated) | 4.9 |
| CS(=O)(=O)NCc1ccc2c(c1)CCC2 | -1.9 |
| CC(OCC1CC1)C(=O)NCCC(=O)Nc1ccccn1 (configuration not stated) | -5.72 |
| COCCn1cc(C(=O)NCCS(N)(=O)=O)c2ccccc21 | 7.01 |
| CC(=O)NCCNC(=O)NCC1Cc2ccccc2O1 (configuration not stated) | -1.83 |
| Cc1nc(C)c(C(C)NCc2c(C(C)C)nn(C)c2N(C)C)s1 (configuration not stated) | -8.53 |
| FC(F)(F)c1csc(N2CCN(Cc3ccccn3)CC2)n1 | 4.25 |
| CC(O)CN1CCN(Cc2coc(-c3ccccc3)n2)CC1 (configuration not stated) | -5.93 |
| Cc1cc(C(=O)NCCC(=O)N2CCCc3ccccc32)no1 | 2.29 |
| COc1cc(CNC(=O)c2cc(S(C)(=O)=O)ccc2C)ccn1 | -1.65 |
| Cc1nnc2n1CCN(C(=O)C(C)Oc1ccc(C#N)cc1)C2 (configuration not stated) | -0.643 |
| Cc1noc(CSc2ccc(C(F)(F)F)cn2)n1 | -12.5 |
| CCN(CC)c1nc2sc(C(=O)NC(C)(C)C(=O)OC)cc2s1 | 3.58 |
| CC(C)C(C(=O)NC1CC1)n1cnc2cc(F)c(F)cc21 (configuration not stated) | 15.3 |
| Cc1cccc(NC(=O)[C@@H]2CCCN2Cc2nc3ccccc3o2)n1 | -4.61 |
| COCc1ccc(C(=O)N2CCOCC2c2ccc(C)o2)cc1 (configuration not stated) | -5.48 |
| N#Cc1ncn(CCC(=O)Nc2ccc(F)c(F)c2)n1 | -147 |
| CCCc1nc(C)c(C(=O)Nc2cccc(C)n2)s1 | -40.8 |
| Cc1nc2ccc(C(=O)N3CCn4c(C)nnc4C3)cc2nc1C | -6.2 |

| Compound | cytotoxicity at 10 µM [%] |
| --- | --- |
| CCCOc1cc(C)ccc1NC(=O)NCCNC(C)=O | -6.58 |
| Cc1ccc(OCCC(=O)NCCCN2CCCC2=O)c(C)c1 | -1.08 |
| Cc1ncncc1C(=O)N1CCCN(Cc2cnn(C(C)C)c2)CC1 | 0.814 |
| Cn1c(C2CC2)nc2c1CCN(CCc1ccccn1)C2 | 4.59 |
| CCc1noc(CC)c1CC(=O)N1CCN(C(=O)C2CCCC2)CC1 | -4.78 |
| CCOC(C)c1nc(Cn2cc(C)cn2)cs1 (configuration not stated) | 5.52 |
| CC(C)OCCSCCn1nc2ccccn2c1=O | 3.36 |
| CC(C)N(C)C(=O)CSCc1ccc(S(=O)(=O)N(C)C)o1 | 19.1 |
| Clc1cnc(NCc2ccccc2N2CCOCC2)nc1 | -0.234 |
| Cn1ccnc1CNCCNc1ncc(Cl)cc1Cl | 0.321 |
| COc1cc(CNc2cnn(CCN3CCOCC3)c2)cc(OC)c1 | -7.38 |
| CC1CCN(CC(O)CNc2ccccn2)CC1 (configuration not stated) | 11.4 |
| O=C(c1cccs1)N1CCN(C(=O)c2ncoc2-c2ccco2)CC1 | 3.82 |
| CCCS(=O)(=O)NCCc1ncc(CC)s1 | -1.56 |
| Cc1nc(C)n(CC2CCCCN2CC(=O)Nc2nncs2)n1 (configuration not stated) | 4.62 |
| CCOCC(O)CN1CCN(C(=O)c2ccnc(N(C)C)c2)CC1 (configuration not stated) | -3.47 |
| CN(Cc1ccc(F)cc1)C(=O)Cn1nc(-c2ccc(F)cc2)oc1=O | 8.68 |
| O=C(CCNC(=O)c1ccccc1)Nc1ccncc1 | -2.36 |
| Cc1cc(NC(=O)N2CCN(c3nc(C)c(C)s3)CC2)no1 | 3.04 |
| O=C(NCC1CC2(CO1)CN(c1nncs1)C2)C1CCC1 (configuration not stated) | -103 |
| O=c1[nH]c(-c2ccncc2)ncc1-c1ccnc(NC2CCCCC2)n1 | -9.24 |
| CN1CCN(S(=O)(=O)c2ccc(C(=O)N3CC[C@@H](O)C3)cc2)CC1=O | 2.7 |
| Cc1ccccc1SC1CCN(C(=O)C2CNCC(=O)N2)CC1 (configuration not stated) | -3.81 |

| Compound | cytotoxicity at 10 µM [%] |
| --- | --- |
| COc1cc(OC)cc(C2CC(=O)Nc3c2nc2n3CCCC2)c1 (configuration not stated) | -3.99 |
| CC(C)(O)CCc1cccc(C(=O)N2CCC[C@H]2CN2CCCC2)c1 | -1.13 |
| O=C(c1ccc(-n2cnnc2)cc1Cl)N1CCCC(O)(CO)CC1 (configuration not stated) | -3.59 |
| CN(Cc1ccsc1)C(=O)C1CCC(=O)N(Cc2ccccn2)C1 (configuration not stated) | 0.0228 |
| CNCC(=O)NC1CC(C)(C)Cc2nc(C(C)(C)C)ncc21 (configuration not stated) | 10.2 |
| COc1nc2c(cc1C(=O)N1CCCC1c1ccccn1)CCC2 (configuration not stated) | -5.54 |
| O=C(CCN1CCOCC1)NC1CCCN(CC2CCCCC2)C1 (configuration not stated) | 1.64 |
| Cc1nn(C)c2nc(NC(C)c3nnn[nH]3)sc12 (configuration not stated) | -0.909 |
| COc1ccc(CC2(CO)CCN(c3cc(C#N)ccn3)CC2)cc1 | 8.86 |
| COc1cccc(OC)c1-c1c[nH]c(C)n1 | -1.57 |
| COCc1nc(CNC2CSCCSC2)no1 | 8.33 |
| Cc1nc(NCCSc2cnn[nH]2)c2c(C)noc2n1 | -3.21 |
| O[C@@]1(CNCC2(Cn3cccn3)CC2)CCCN2CCCC[C@@H]21 | 4.13 |
| CCCC(=O)N1CCCC(Cn2cc(-c3ccc(F)cc3)nn2)C1 (configuration not stated) | 7.88 |
| CN(CC1CCCCO1)S(=O)(=O)c1cccc(C(=O)N2CCOCC2)c1 (configuration not stated) | -12.4 |
| COc1cccc2c(=O)n(Cc3nc(C)cc(O)n3)cnc12 | 9.49 |
| CN(Cc1n[nH]c(=O)n1Cc1ccccc1F)S(C)(=O)=O | -4.98 |
| CC(C)CCC(=O)N1CCCC2(CCN(Cc3ccccc3C#N)C2)C1 (configuration not stated) | 0.129 |
| Cc1ccc2nc(C3CCCN3C(=O)c3cc(=O)[nH]c(=O)[nH]3)[nH]c2c1 (configuration not stated) | 18.7 |
| c1ccc(CCCN2CCCC(Nc3cnc4ccccc4n3)C2)cc1 (configuration not stated) | 1.34 |
| CCNC(=O)N1CCCC(C(=O)c2cccc(OC(C)C)c2)C1 (configuration not stated) | 8.62 |
| O=C(CCc1cc(O)no1)N1CCCC(COc2ccc(F)cc2)C1 (configuration not stated) | 2.47 |
| CC(C)c1ncc(CN2C[C@@H](CN3CCC(CO)CC3)[C@@H](CO)C2)cn1 | 20 |

| Compound | cytotoxicity at 10 µM [%] |
| --- | --- |
| CCC(=O)N1CC[C@@H](c2ccc3ccccc3c2)[C@H](O)C1 | -11.4 |
| O=C(NCCc1ccccn1)Nc1cc(C(F)(F)F)c[nH]c1=O | -6.78 |
| Cc1ccc(O)c(C(=O)N2CCOCC2c2c(C)n[nH]c2C)c1 (configuration not stated) | -10.8 |
| Cc1nc(C)n(C2CCCN(C(=O)c3cncnc3C)C2)n1 (configuration not stated) | -2.48 |
| CC(C)c1nnc2n1CCN(C(=O)Cc1csc(C(C)(C)C)n1)C2 | -4.54 |
| COc1ccc(C(=O)N(C)Cc2ncc(C)c(OC)c2C)c(OC)c1 | -4.28 |
| COc1ccccc1C(O)CNC(=O)NCc1cccnc1OC (configuration not stated) | -4.48 |
| CCN(CC)C1CCN(C(=O)c2cc3cc(C)cc(C)c3nc2C)CC1 | 0.199 |
| Fc1ccccc1CN(CCCn1ccnc1)CC1CCOC1 (configuration not stated) | 8.68 |
| COc1ccc(C[C@H]2CNCC[C@H]2OC)cc1 | 1.76 |
| O=C(CN1CCN(CC(O)C2CC2)CC1)NCc1ccc(F)cc1 (configuration not stated) | -0.084 |
| Cc1cccc(CN2CCC3(CC2)NC(=O)C[C@H]3c2cnn(C)c2)n1 | 4.53 |
| Cc1ccc2c(n1)N(C)CCN(C(=O)NC1CC1)C2 | 1.36 |
| O=C(C1CCC2(CCN(CC3CC3)CC2)O1)N1CCCC1 (configuration not stated) | 1.58 |
| Cc1cccc(CN2C[C@@H]3CN(C(=O)c4cnoc4C)C[C@@H]3C2=O)n1 | 5.71 |
| O=C1[C@H]2CN(C3CCOCC3)C[C@H]2CN1Cc1cccc(F)c1 | -117 |
| O=C1CC(c2ccncc2)C2(CCN(Cc3ccc(F)cc3)CC2)N1 (configuration not stated) | 1.35 |
| CC(C)N1CCc2[nH]nc(C(=O)N3CCN(C)CC3)c2C1 | -3.75 |
| NCC1CCC(C(NC(=O)CC2CCCC2)c2ccccn2)CC1 (configuration not stated) | -14.6 |
| CNC(=O)[C@H]1C[C@H]2CN(Cc3ccccc3)C[C@@H]1O2 | 8.84 |
